FAK blocker: blocks human focal adhesion kinase activity | inhibition, %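 (tested at 7 µM)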 | biochemical FAK kinase activity assay | 0.84% of 97,000 active | Q05397; in the data active means inhibition above about 19%;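 further: 0% = DMSO and 100% = reference compound high control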
Plk1 PBD FP: inhibitors of human Plk1 polo box domain binding | P53350 | Plk1 PBD phosphopeptide binding, fluorescence polarization | inhibition, %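 (tested at about 20 µM)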 | 0.13% of 97,000 active; in the data active means inhibition above about 34%, passing the limit was not always enough
Target sequence (P53350 whole entry, looked up, the tested form may be a part): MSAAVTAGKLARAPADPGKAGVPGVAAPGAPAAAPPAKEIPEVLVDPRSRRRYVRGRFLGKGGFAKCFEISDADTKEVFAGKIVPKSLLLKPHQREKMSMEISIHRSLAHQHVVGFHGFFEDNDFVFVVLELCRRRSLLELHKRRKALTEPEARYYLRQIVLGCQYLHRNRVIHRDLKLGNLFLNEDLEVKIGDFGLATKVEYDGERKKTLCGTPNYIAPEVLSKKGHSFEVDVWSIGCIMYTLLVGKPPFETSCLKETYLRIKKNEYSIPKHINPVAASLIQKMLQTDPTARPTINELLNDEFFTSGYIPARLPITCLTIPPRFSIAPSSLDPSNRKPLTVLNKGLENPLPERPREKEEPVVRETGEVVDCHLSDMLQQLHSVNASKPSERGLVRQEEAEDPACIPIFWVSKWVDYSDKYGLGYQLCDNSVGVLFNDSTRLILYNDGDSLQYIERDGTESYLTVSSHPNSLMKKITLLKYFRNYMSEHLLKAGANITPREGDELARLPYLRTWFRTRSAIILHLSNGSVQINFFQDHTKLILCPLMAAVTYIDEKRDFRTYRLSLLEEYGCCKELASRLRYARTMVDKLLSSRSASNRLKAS
EphB4 ephrin blk: blocks human EphB4 binding to ephrin-B2; inhibition, % at 7 µM; EphB4 LBD / TNYL-RAW-Alexa532 peptide, fluorescence polarization; 0.15% of 97,000 active; P54760; AID 720;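 active means inhibition above the screen-wide mean inhibition plus 3 SD, cut at about 15% in these data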;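 further: 0% = DMSO wells and 100% = excess unlabeled TNYL-RAW peptide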
PLK1 kinase inh: blocks human PLK1 kinase activity. P53350. recombinant PLK1 kinase, TR-FRET peptide phosphorylation. inhibition, % at 10 µM. 0.53% of 97,000 active. AID 619;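 active means inhibition of 50% or more in the single-concentration screen; inactive means inhibition below 50%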;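 further: 0% = DMSO max control and 100% = H-89 dihydrochloride min control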
DAT uptake mod: changed human dopamine transporter uptake under cocaine IC80; LLC-PK1 hDAT cells, [14C]-dopamine uptake with cocaine IC80; actives deviate in either direction; B-score at 10 µM; 1.3% of 110,000 active;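 active means Z score or B-score, a plate-position-corrected score, falls beyond the plate's 99.7% confidence bounds, in either direction; inactive means both scores lie inside the 99.7% bounds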;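 further: scored against the spread of the other compound wells on the same plate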
HIV Rev-RRE inh: HIV Rev-RRE protein-RNA interaction inhibition | P05866 | Rev peptide-RRE RNA binding, FRET | inhibition, % at 8 µM | 0.79% of 97,000 active | AID 704;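 active means inhibition above the screen-wide mean plus 3 SD, cut at about 35% in these data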;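 further: 0% = median DMSO wells and 100% = median Neomycin B control wells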
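Test system: Cy5-tagged RRE RNA duplex with fluorescein-tagged Rev peptide | Read-out: % inhibition of FRET ratio versus controls | Probe or stimulus: Labelled Rev peptide | Incubation: 5 min RNA-compound premix plus 15 min binding step, 25 °C | Technique: FRET fluorescence readout | Benchmarks: DMSO low control, neomycin B high control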
An asterisk follows results filed as active; · = no result given; [ ] = another dose, or the depositor's remark. An excerpt weighted towards active compounds, which were near 3.2% of everything screened.

SMILES	FAK blocker	Plk1 PBD FP	EphB4 ephrin blk	PLK1 kinase inh	DAT uptake mod	HIV Rev-RRE inh
COc1cc(C(CCN2CCOCC2)c2c(OC)cc(OC)c3c(C)cc(=O)oc23)cc(OC)c1OC (stereo unspecified)	·	·	·	·	2.8*	·
Cc1cccc(-c2nc(CS(=O)CC(=O)N3CCCCC3)c(C)o2)c1 (stereo unspecified)	-1	-7	2	66*	-0.63	5
O=S(=O)(c1ccccc1C(F)(F)F)N1CCC(n2cnc3ccccc32)CC1	-1	-12	-1	0	2.7*	1
CSc1ccc(S(=O)(=O)NCCSc2ccccn2)cc1	-6	-15	1	-5	-0.42	2
CCN1C=C(Cc2ccc(OC)cc2)C2=C(C1)C(c1ccc(OC)cc1)C(C#N)=C(N)O2 (stereo unspecified)	3	3	-2	-8	·	40*
CCCCN1C2CCCC1CC(NC(=O)N(C(C)C)C(C)C)C2 (stereo unspecified)	-1	2	0	-3	·	8
Cc1ccc(S(=O)(=O)NC(C)(C)CSc2nnc(Nc3ccccc3)s2)cc1	0	-20	3	-4	-8.1*	8
Cc1cc2c3c(c1C)C1(C(=O)N3C(C)(C)CC2C)C(C#N)=C(N)OC2=C1C(=O)CC(C)(C)C2 (stereo unspecified)	-8	17	7	-6	0.0026	1
Cc1nn(C(C)C(=O)NNC(=S)Nc2ccc(F)cc2)c(C)c1[N+](=O)[O-] (stereo unspecified)	1	-16	-4	10	-0.56	2
Cn1c(=O)c(NCCc2ccccc2)c2c3c(cccc31)C(=O)c1ccccc1-2	3	-207	119*[fluorescence artefact?]	-152	2.1	140*[fluorescence artefact?]
CCOC(=O)C1=C(N)Oc2c(oc(CO)cc2=O)C1c1ccc(F)cc1 (stereo unspecified)	-2	-6	10	-7	1.1	6
N#C/C(=C\c1ccc(N2CCOCC2)o1)c1ccccc1	5	-33	-7	-16	-0.98	78*
NC(=S)Nc1cccc2cc3ccccc3cc12	1	-12	-7	1	-0.84	102*[fluorescence artefact?]
COC(=O)C1=C(COc2ccccc2)NC(=O)NC1c1ccc2ccccc2c1 (stereo unspecified)	·	·	·	·	0.44	·
c1ccc(-c2nc3ccccc3nc2N2CCOCC2)cc1	0	-10	-7	-4	0.018	2
Cn1c2ccc(Cl)cc2c2nc3ccccc3nc21	0	14	-5	67*	0.81	7
COc1ccccc1-c1cc(=O)c2c(O)ccc([N+](=O)[O-])c2o1	·	·	·	·	-1.5	·
CCCCn1nc2cc(C(=O)NCC3CC3)ccc2c1OCC	-5	-10	0	-7	-0.079	-1
COc1ccccc1C1CC(c2c(-c3ccccc3)c3cc(Cl)ccc3[nH]c2=O)=NN1S(C)(=O)=O (stereo unspecified)	8	-28	17*	-5	0.63	6
CCOC(=O)CSC1=C(C#N)C(=O)NC2(CCCCC2)S1	-2	11	0	-5	0.64	3
Cc1cc(OCC(=O)Nn2cnnc2)ccc1Br	·	·	·	·	-0.14	·
CSc1ccc(C2C(C#N)=C(N)Oc3c2ccc(=O)c2c(C)oc(C)c32)cc1 (stereo unspecified)	-2	-46	-10	0	0.34	43*
COc1ccc(-c2csc(N3CCN(C(=O)c4ccccc4)CC3)n2)cc1	4	-16	13	-10	-0.66	0
COc1ccc(-c2nc(CSCC(=O)NCCC3=CCCCC3)c(C)o2)cc1OC	0	13	3	-13	2.5	3
COC(=O)/C=c1/s/c(=C(/C#N)C(=O)N2CCOCC2)n(-c2ccccc2)c1=O	0	-26	-3	-22	-0.029	-3
SMILES	FAK blocker	Plk1 PBD FP	EphB4 ephrin blk	PLK1 kinase inh	DAT uptake mod	HIV Rev-RRE inh
CCOC(=O)C(=CNc1cc(C)nn1-c1ccccc1)C(=O)OCC	0	-11	7	-17	2.2*	2
CCCCCCCCC[n+]1cccc2c3ccccc3ccc21	13	-14	1	-12	3.2*	19
CC(C)CCn1c(SCCN2CCOCC2)nc2c1c(=O)[nH]c(=O)n2C	6	7	18*	-6	0.93	6
Cc1cccc(-c2nc(CS(=O)CC(=O)NCc3cccs3)c(C)o2)c1 (stereo unspecified)	8	9	1	-11	-0.19	6
Cc1ccc(N2C(=O)c3cccc4c(N5CCN(C)CC5)ccc(c34)C2=O)c2cccnc12	3	3	2	-21	0.035	110*[fluorescence artefact?]
CC(C)Cc1nnc(NS(C)(=O)=O)s1	-2	25	-1	15	-7.8*	6
COc1ccc(-c2nnc(Nc3nc4c(OC)cccc4s3)o2)c(OC)c1	·	·	·	·	0.05	·
CC(=O)c1ccc(OCC(O)CN2CCOCC2)cc1 (stereo unspecified)	2	-19	-6	65*	0.24	9
O=C(NCc1ccc(Cl)cc1)c1cnccn1	-4	-6	6	-7	-2.8*	9
COc1ccccc1/C=N/n1c(N)c(S(=O)(=O)c2cccs2)c2nc3ccccc3nc21	1	3	-5	-7	3.5*	9
COC(=O)C1=C(CSc2nc3c(cc2C#N)CN(C)CC3)OC(N)=C(C#N)C1c1ccccc1F (stereo unspecified)	14	-26	-4	0	-1.1	54*
O/N=C/c1cc(Br)ccc1OCc1ccccc1F	20*	15	-9	-3	0.92	15
CCOC(=O)c1oc2ccccc2c1NC(=O)CN1CCN(C)CC1	3	6	-4	-3	-0.78	2
CCN(CC)c1ccc(C=N/C(C#N)=C(\N)C#N)cc1	5	-4	-2	7	0.039	53*
COc1ccc(C(=O)Nc2cc(C(C)=O)c(/C=C/N(C)C)oc2=O)cc1	-1	-81	6	-16	·	122*[fluorescence artefact?]
Cc1ccccc1-c1nc2ccccc2c(=O)n1/N=C/c1ccccc1[N+](=O)[O-]	-7	-12	-3	-2	1.1*	7
Cc1ccc(C)c(S(=O)(=O)NCc2ccc(C(=O)N3CCC(Cc4ccccc4)CC3)cc2)c1	0	-33	8	-2	3.5*	0
Nn1c(Nc2ccccc2)nc2ccccc2c1=O	9	4	8	59*	1.8	5
COc1cccc(NC(=O)N2CCC(C(N)=O)(N3CCCCC3)CC2)c1	-1	-4	6	66*	-0.051	5
N#CC1(C#N)C2=C(CCCC2)NC(c2ccccc2)C1(C#N)C#N (stereo unspecified)	0	-7	0	-4	-0.25	47*
CCCCNS(=O)(=O)c1ccc(NC(=O)c2c(-c3ccccc3Cl)noc2C)cc1	-2	-8	3	2	-0.59	13
CCC1=Nc2cc(C(=O)NCCCOC(C)C)ccc2Sc2ccccc21	0	-1	-8	-1	-7.2*	2
C=CCn1c(=O)c2ccccc2n2c(SCC(=O)c3ccccc3)nnc12	-1	-29	0	-5	0.014	3
Cc1nnc(SC(=O)N2c3ccccc3Sc3ccccc32)s1	·	·	·	·	-0.042	·
CCN(c1ccc(NC(=O)COC(=O)c2ccc3ccccc3n2)cc1)C(C)C	3	12	-1	-13	-2.8*	1

Source: PubChem BioAssay
